Molecules are shown by their SMILES.

For one experiment, the system named is A549. Put plainly: Cytotoxicity against human A549 cells after 72 hrs by SRB assay. The class given is functional, cell-based. The conditions noted are these: A549, 72 h. Summed up: (§1)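 Ditartrate salts tested. ATCC cells seeded at 6000/well, attached overnight, then exposed in triplicate to graded concentrations at 37 °C for 72 h. Fixed with 10% trichloroacetic acid for 60 min at 4 °C, stained with 0.4% w/v SRB in 1% acetic acid for 15 min, dye solubilised in Tris buffer, A515 read. IC50 for 50% growth inhibition by Logit method. Anhydrovinblastine as positive control.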
(The SRB assay estimates cell density from bound dye.)

The test system of a further experiment is HeLa. The experiment in a line: Cytotoxicity against human HeLa cells after 72 hrs by SRB assay. The class given is functional, cell-based. Summed up: as §1

By IC50 is commonly meant the concentration that inhibits the measured activity by half. A higher IC50 goes with weaker potency. On to `CCC1=C[C@@H]2CN(CCc3c([nH]c4ccccc34)[C@@](C(=O)OC)(c3cc4c(cc3OC)N(C)[C@H]3[C@@](O)(COC(C)=O)[C@H](OC(C)=O)[C@]5(CC)C=CCN6CC[C@]43[C@@H]65)C2)C1`, for which the IC50 came to 0.0382 µM with A549 and 0.0353 µM in the experiment on HeLa.

Take `CCC1=C[C@@H]2CN(CCc3c([nH]c4ccccc34)[C@@](C(=O)OC)(c3cc4c(cc3OC)N(C)[C@H]3[C@@](O)(COC(=O)c5ccccc5OC)[C@H](OC(C)=O)[C@]5(CC)C=CCN6CC[C@]43[C@@H]65)C2)C1`: the values for the IC50 with A549 and with HeLa were 0.0142 µM and 0.154 µM, respectively.

As for `CCC1=C[C@@H]2CN(CCc3c([nH]c4ccccc34)[C@@](C(=O)OC)(c3cc4c(cc3OC)N(C)[C@H]3[C@@](O)(COC(=O)C(C)(C)C)[C@H](OC(C)=O)[C@]5(CC)C=CCN6CC[C@]43[C@@H]65)C2)C1`, the IC50 in the experiment on A549 stood at 0.181 µM; in the experiment on HeLa, 0.096 µM.

Regarding `CCC1=C[C@@H]2CN(CCc3c([nH]c4ccccc34)[C@@](C(=O)OC)(c3cc4c(cc3OC)N(C)[C@H]3[C@@](O)(COC(=O)C(C)C)[C@H](OC(C)=O)[C@]5(CC)C=CCN6CC[C@]43[C@@H]65)C2)C1`, the concentration for half-maximal inhibition (IC50) with A549 was determined as 0.0599 µM; with HeLa, 0.0875 µM.

For `CCC1=C[C@@H]2CN(CCc3c([nH]c4ccccc34)[C@@](C(=O)OC)(c3cc4c(cc3OC)N(C)[C@H]3[C@@](O)(COC(=O)c5ccc(Cl)cc5)[C@H](OC(C)=O)[C@]5(CC)C=CCN6CC[C@]43[C@@H]65)C2)C1`, the 50% inhibitory concentration (IC50) came out at 0.0567 µM with A549 and 0.102 µM in the experiment on HeLa.

As to `CCC1=C[C@@H]2CN(CCc3c([nH]c4ccccc34)[C@@](C(=O)OC)(c3cc4c(cc3OC)N(C)[C@H]3[C@@](O)(COC(=O)C5CC5)[C@H](OC(C)=O)[C@]5(CC)C=CCN6CC[C@]43[C@@H]65)C2)C1`, the figures for the IC50 in the experiment with A549 and in the experiment on HeLa were 0.0479 µM and 0.0381 µM, respectively.

As for `CCC1=C[C@@H]2CN(CCc3c([nH]c4ccccc34)[C@@](C(=O)OC)(c3cc4c(cc3OC)N(C)[C@H]3[C@@](O)(COC(=O)Cc5ccccc5)[C@H](OC(C)=O)[C@]5(CC)C=CCN6CC[C@]43[C@@H]65)C2)C1`, the IC50 in the experiment on A549 was determined as 0.0674 µM; in the experiment on HeLa it was 0.272 µM.

As to `CCC1=C[C@@H]2CN(CCc3c([nH]c4ccccc34)[C@@](C(=O)OC)(c3cc4c(cc3OC)N(C)[C@H]3[C@@](O)(COCc5ccc(OC)cc5)[C@H](OC(C)=O)[C@]5(CC)C=CCN6CC[C@]43[C@@H]65)C2)C1`, the IC50 in the experiment on A549 was 0.702 µM; in the experiment on HeLa, 0.409 µM.

On to `CCC(=O)OC[C@@]1(O)[C@H](OC(C)=O)[C@]2(CC)C=CCN3CC[C@@]4(c5cc([C@@]6(C(=O)OC)C[C@@H]7C=C(CC)CN(CCc8c6[nH]c6ccccc86)C7)c(OC)cc5N(C)[C@@H]14)[C@@H]32`, for which the concentration for half-maximal inhibition (IC50) came out at 0.0391 µM in the experiment with A549 and 0.0621 µM in the experiment on HeLa.

Take `CCOC[C@@]1(O)[C@H](OC(C)=O)[C@]2(CC)C=CCN3CC[C@@]4(c5cc([C@@]6(C(=O)OC)C[C@@H]7C=C(CC)CN(CCc8c6[nH]c6ccccc86)C7)c(OC)cc5N(C)[C@@H]14)[C@@H]32`: the IC50 is 0.098 µM with A549 and 0.22 µM in the experiment with HeLa.

As to `CCCOC[C@@]1(O)[C@H](OC(C)=O)[C@]2(CC)C=CCN3CC[C@@]4(c5cc([C@@]6(C(=O)OC)C[C@@H]7C=C(CC)CN(CCc8c6[nH]c6ccccc86)C7)c(OC)cc5N(C)[C@@H]14)[C@@H]32`, the IC50 amounted to 0.401 µM with A549 and 0.398 µM with HeLa.

For `CCC1=C[C@@H]2CN(CCc3c([nH]c4ccccc34)[C@@](C(=O)OC)(c3cc4c(cc3OC)N(C)[C@H]3[C@@](O)(COC(=O)c5ccc(OC)cc5)[C@H](OC(C)=O)[C@]5(CC)C=CCN6CC[C@]43[C@@H]65)C2)C1`, the IC50 is 0.0297 µM with A549 and 0.151 µM in the experiment on HeLa.

As for `CCC1=C[C@@H]2CN(CCc3c([nH]c4ccccc34)[C@@](C(=O)OC)(c3cc4c(cc3OC)N(C)[C@H]3[C@@](O)(COC(=O)CC(C)C)[C@H](OC(C)=O)[C@]5(CC)C=CCN6CC[C@]43[C@@H]65)C2)C1`, the IC50 in the experiment with A549 stood at 0.0703 µM; in the experiment on HeLa, 0.175 µM.

Turning to `CCCCOC[C@@]1(O)[C@H](OC(C)=O)[C@]2(CC)C=CCN3CC[C@@]4(c5cc([C@@]6(C(=O)OC)C[C@@H]7C=C(CC)CN(CCc8c6[nH]c6ccccc86)C7)c(OC)cc5N(C)[C@@H]14)[C@@H]32`, the IC50 in the experiment on A549 and with HeLa was 0.422 µM each time.

On to `C=CCOC[C@@]1(O)[C@H](OC(C)=O)[C@]2(CC)C=CCN3CC[C@@]4(c5cc([C@@]6(C(=O)OC)C[C@@H]7C=C(CC)CN(CCc8c6[nH]c6ccccc86)C7)c(OC)cc5N(C)[C@@H]14)[C@@H]32`, for which the values for the IC50 in the experiment with A549 and in the experiment with HeLa were 0.124 µM and 0.162 µM, respectively.

`CCC1=C[C@@H]2CN(CCc3c([nH]c4ccccc34)[C@@](C(=O)OC)(c3cc4c(cc3OC)N(C)[C@H]3[C@@](O)(COC(=O)c5ccccc5Cl)[C@H](OC(C)=O)[C@]5(CC)C=CCN6CC[C@]43[C@@H]65)C2)C1`: the IC50 in the experiment with A549 amounted to 0.0405 µM; in the experiment with HeLa, 0.147 µM.

Take `CCC1=C[C@@H]2CN(CCc3c([nH]c4ccccc34)[C@@](C(=O)OC)(c3cc4c(cc3OC)N(C)[C@H]3[C@@](O)(COC(=O)c5ccc([N+](=O)[O-])cc5)[C@H](OC(C)=O)[C@]5(CC)C=CCN6CC[C@]43[C@@H]65)C2)C1`: the IC50 is 0.0523 µM in the experiment on A549 and 0.169 µM in the experiment with HeLa.

Take `CCC1=C[C@@H]2CN(CCc3c([nH]c4ccccc34)[C@@](C(=O)OC)(c3cc4c(cc3OC)N(C)[C@H]3[C@@](O)(COC(=O)c5ccccc5)[C@H](OC(C)=O)[C@]5(CC)C=CCN6CC[C@]43[C@@H]65)C2)C1`: the IC50 with A549 worked out at 0.0254 µM; in the experiment on HeLa, 0.0356 µM.

The values are drawn from ChEMBL document CHEMBL1140087, “Synthesis and structure-activity relationship studies of cytotoxic ester and ether anhydrovinblastine derivatives” (J Nat Prod, 2008).
